# MrgX1 allo act: positive allosteric modulators of MrgX1, primary screen, HEK293 cells, Fluo-4 calcium flux | FDSS; active compounds read high | B-score at 10 µM | hit rate 0.63% among 310,000 | AID 588675, 2011 | Mas-related G-protein coupled receptor member X1 (Homo sapiens), Q96LB2;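 active = plate-corrected calcium response at least 3 library SD above typical, normal starting fluorescence, not activating the receptor alone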;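 note: compound read alongside a low EC10 to EC30 dose of BAM8-22 agonist; peak minus trough fluorescence over baseline measured at the second addition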
# Target sequence (Q96LB2 whole entry, looked up): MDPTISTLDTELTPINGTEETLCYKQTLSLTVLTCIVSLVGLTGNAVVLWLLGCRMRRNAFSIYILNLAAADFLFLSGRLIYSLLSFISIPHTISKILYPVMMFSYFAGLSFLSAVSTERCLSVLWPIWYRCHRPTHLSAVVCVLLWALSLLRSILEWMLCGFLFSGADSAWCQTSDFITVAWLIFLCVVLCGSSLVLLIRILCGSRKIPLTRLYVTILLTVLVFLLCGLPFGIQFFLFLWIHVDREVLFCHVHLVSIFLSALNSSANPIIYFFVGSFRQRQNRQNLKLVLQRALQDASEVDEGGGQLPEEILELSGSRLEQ
# MrgX1 antagonist: antagonists of human MrgX1 receptor, primary screen, HEK293 cells, Fluo-4 calcium flux; AID 588676, 2011; Mas-related G-protein coupled receptor member X1 (Homo sapiens), Q96LB2; BAM8-22 antagonism; active compounds read low; B-score at 10 µM; hit rate 1.3% among 310,000;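 active = calcium-response B-score plate-corrected more than 3 library SD below zero, starting fluorescence within 5 deviations, no agonist response on first addition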;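 note: peak minus trough fluorescence over baseline after final BAM8-22 challenge near maximal dose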
# RGS4 inh: RGS4 inhibitors, primary screen, cell-based, HEK293 M3R inducible RGS4, calcium flux | B-score at 10 µM | hit rate 0.45% among 310,000 | AID 463165, 2010 | Regulator of G-protein signaling 4 (Homo sapiens), P49798 | Fluo-4 calcium flux; active compounds read high; triggered by carbachol at its EC20;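 active = B-score, a plate-corrected calcium signal, over three deviations above library mean, with baseline fluorescence within five deviations of library mean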;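 note: RGS4 expression induced by doxycycline in cells with stable M3 receptor; B-score is computed from the integrated fluorescence ratio over baseline after carbachol; higher B-score means a larger calcium signal and so more RGS4 inhibition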
# Target sequence (P49798 whole entry, looked up): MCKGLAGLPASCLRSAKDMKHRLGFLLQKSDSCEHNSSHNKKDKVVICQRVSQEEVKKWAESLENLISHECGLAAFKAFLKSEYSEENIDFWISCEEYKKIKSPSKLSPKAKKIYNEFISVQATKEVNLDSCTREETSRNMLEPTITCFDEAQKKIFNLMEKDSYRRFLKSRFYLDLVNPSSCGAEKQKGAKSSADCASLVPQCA
# MrgX1 agonist: agonists of human MrgX1 receptor, primary screen, HEK293 cells, Fluo-4 calcium flux | Mas-related G-protein coupled receptor member X1 (Homo sapiens), Q96LB2 | Fluo-4 calcium fluorescence, agonist mode; active compounds read high | B-score at 10 µM | hit rate 0.44% among 310,000;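 active = calcium response B-score plate-corrected fluorescence ratio at least 3 library SD, with starting fluorescence B-score inside 5 SD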
#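 Test system: Stable human MrgX1 HEK293 cell line | Schedule: Overnight plating before 1 h dye loading | Read-out basis: Baseline-normalised fluorescence change ratio, B-scored | Detection: Kinetic calcium dye fluorescence, Fluo-4 NW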
# RGS4 act: RGS4 potentiators or activators, primary screen, cell-based, HEK293 M3R inducible RGS4, calcium flux; carbachol calcium flux Fluo4; active compounds read low; B-score at 10 µM; hit rate 0.92% among 310,000;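 active = B-score of the integrated calcium signal more than 4 SD below the library mean, with starting fluorescence not abnormally high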;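 note: negative B-score means reduced calcium response which marks RGS4 activation or potentiation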
#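 test system = HEK293 cells with stable M3R and inducible RGS4 | schedule = recording 10 s baseline at 1 Hz, 100 s post-agonist | technique = Fluo4-AM (2 µM) calcium-flux fluorescence, kinetic read | measure = Agonist-evoked peak-minus-minimum fluorescence over baseline, integrated ratio, B score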
# The depositor's hits bear a star; i = inactive; . = not tested or not shown. Compounds with a hit are over-represented: about 3.5% of the library has one in this group of screens.
SMILES,MrgX1 allo act,MrgX1 antagonist,RGS4 inh,MrgX1 agonist,RGS4 act
O=C(Cc1ccc(Br)cc1)NCCc1ccc(F)cc1,i,i,i,i,i
O=C(Nc1ccc(S(=O)(=O)Nc2nccs2)cc1)c1cc(-c2ccccc2)nc2ccccc12,i,i,i,i,i
COC(=O)c1cc(C(=O)OC)n(Cc2ccc(F)cc2)n1,i,i,i,i,i
CCOc1ccc(C(=O)Nc2cc(-c3nc4ccccc4[nH]3)ccc2C)cc1[N+](=O)[O-],i,i,i,i,-7.1*
NC(=O)CC(NC(=O)Cc1ccc(Cl)cc1)c1ccc(NC2CCCCCC2)c([N+](=O)[O-])c1 (stereo not drawn),i,i,i,i,i
Cc1nn(CC(=O)NCc2ccco2)c(C)c1[N+](=O)[O-],i,i,i,i,i
CC(C)(C)C(=O)c1sc2nc(-c3cccs3)cc(C(F)(F)F)c2c1N,i,i,i,i,-9.7*
COc1ccc(C(=O)CSc2nnc(CCc3ccccc3)n2-c2ccccc2)cc1,i,-6.4*,i,i,i
C1=C(c2ccccc2)Nc2ncnn2C1c1ccccc1 (stereo not drawn),8.2*,i,i,i,i
COc1ccc(-n2c(C)cc(/C=C3/SC(=S)N(C)C3=O)c2C)cc1,i,i,i,i,i
CCNc1cc(N2CCN(S(=O)(=O)c3ccc4c(c3)CCCC4)CC2)ccc1[N+](=O)[O-],i,-7.5*,i,i,i
O=C(COc1ccc(Cl)cc1)NCc1nnc(SCC(=O)NC2CCCC2)o1,i,-6.4*,i,i,i
COc1ccc(S(=O)(=O)NCCCN2CCCC2=O)c(OC)c1,i,i,i,i,i
COc1ccc2c(=O)c3ccccc3oc2c1,i,i,i,i,i
COCCNC(=O)c1sc2nc(-c3ccccc3)cn2c1C,i,i,i,i,i
Cn1c2ccccc2c(=O)c2c(=O)n(C3CCCCCC3)c(C3CCCCC3)nc21,.,.,i,.,i
CC(C)(C)c1ccc(C(=O)NC(=S)NNC(=O)COc2ccccc2)cc1,i,i,i,45*,-7.5*
COc1ccc(CN(CCNC(=O)CCCCC(=O)NCCN(Cc2ccc(OC)cc2)C(C)C)C(C)C)cc1,i,i,i,i,-9.2*
CCOc1ccc(CCNC(=O)c2ccc(C)c(NC3=NC4CS(=O)(=O)CC4S3)c2)cc1 (stereo not drawn),i,i,i,i,i
O=C(/C=C/c1ccc(F)cc1)NC(=S)NNC(=O)[C@H]1C[C@@H]1c1ccccc1,i,i,i,43*,i
Cc1cc(C)cc(Oc2ccc(NC(=O)C3CC=CCC3C(=O)O)cc2)c1 (stereo not drawn),i,i,i,i,i
O=C1OCC2=C1C(c1ccc(F)cc1)CC(=O)N2c1ccccc1 (stereo not drawn),i,i,i,i,-7.7*
CC(=O)Nc1ccc(NC(=O)Nc2ccc3c(c2)N(C)C(=O)CS3)cc1,i,i,i,i,i
CCCCN(CCCC)c1nc2ccccc2nc1C(C#N)C(=O)NCCCOC (stereo not drawn),i,i,i,i,-9.5*
COc1cccc(Oc2cc(NN3CCCCC3)c([N+](=O)[O-])cc2[N+](=O)[O-])c1OC,i,i,i,i,-9.1*
SMILES,MrgX1 allo act,MrgX1 antagonist,RGS4 inh,MrgX1 agonist,RGS4 act
Cc1csc(N/N=C/c2ccc(O)c([N+](=O)[O-])c2)n1,i,-6*,i,i,i
O=C(NCCCN1CCOCC1)c1cccc(S(=O)(=O)Nc2cc(Cl)ccc2Cl)c1,i,i,i,i,i
COc1ccc(C(=O)/C=C/c2ccc(N3CCCCC3)c([N+](=O)[O-])c2)c(OC)c1,14*,i,i,i,i
CN1OC(Cn2cc(C#N)c(=O)n(C)c2=O)CC1c1ccccc1 (stereo not drawn),i,-5.8*,i,i,i
N#C/C(=C/c1ccc(N2CCCCC2)o1)c1cccc(F)c1,i,-6.4*,i,i,i
CN(C)CCCN(Cc1ccccc1)C(=S)Nc1ccc(SC(F)F)cc1,i,i,i,i,-7.3*
O=S(=O)(Nc1cccc(-c2cn3c(n2)SCC3)c1)c1ccccc1,i,i,i,i,i
Cn1cc(Br)c(C(=O)n2cc(Br)cn2)n1,i,i,i,i,i
Cc1ccc(C(=O)O/N=C2\CC3CCC2(C)C3(C)C)cc1 (stereo not drawn),6.6*,i,i,i,i
COc1ccc(C(=O)NC(=S)NNC(=O)c2cccc(C)c2)cc1,i,i,i,102*,-8.4*
COCCNC(=O)c1ccc(CN2CCc3ccccc3C2)cc1,i,i,i,i,i
CCCCC(=O)N(c1ccc(C(=O)O)cc1)c1nc(-c2ccc(Cl)cc2)c(CC)s1,i,i,i,i,-7.4*
CN(C)c1ccc(NC(=O)CCN2CCN(c3ccccn3)CC2)cc1,i,i,i,i,i
COc1ccc(S(=O)(=O)n2[nH]c(=O)c(CCO)c2C)c([N+](=O)[O-])c1,7.9*,i,i,i,i
CC(C)Cn1c(N)c(C(=O)COC(=O)c2cc(C(F)(F)F)nc3ccccc23)c(=O)n(C)c1=O,i,i,.,i,.
COCC(C)NC(=O)C(C)N1c2cccc3cccc(c23)S1(=O)=O (stereo not drawn),i,i,i,i,i
CC(C)Cn1c(N)c(C(=O)COC(=O)Cc2cccc(C(F)(F)F)c2)c(=O)n(C)c1=O,i,i,i,i,i
CC1CCC(NC(=O)CNC(=O)Cc2cccc3ccccc23)CC1 (stereo not drawn),i,i,i,i,i
COc1ccc(C(C)NC(=O)c2ccc([N+](=O)[O-])cc2)cc1OC (stereo not drawn),i,-5.5*,i,i,i
COc1ccccc1N1CCN(C(=O)c2sc3nc(C)nc(N4CCN(c5ccccn5)CC4)c3c2C)CC1,i,i,i,i,-8.2*
C=CCOc1cccc(C(=O)/C=C2/C(=O)Nc3ccccc32)c1,i,i,5.8*,i,i
COCc1ccc(CN2CCC(C(=O)Nc3cccc(-c4cscn4)c3)CC2)o1,i,i,i,i,i
COc1ccc(CCN2C(=O)NC(NS(=O)(=O)c3ccc(N)cc3)(C(F)(F)F)C2=O)cc1OC (stereo not drawn),i,i,i,i,i
COc1cc(N=c2ssnc2Cl)cc(OC)c1OC,i,i,i,32*,i
COc1ccccc1OCCNC(=O)CC(NC(C)=O)c1ccccc1 (stereo not drawn),i,i,i,i,i
